This passage reports inhibition results from ChEMBL document CHEMBL2331545, “Synthesis of antioxidants for prevention of age-related macular degeneration” (J Nat Prod, 2013).

One assay has as its system ARPE-19. Briefly: Inhibition of intracellular A2E photooxidation in human ARPE19 cells at 20 uM after 18 days. The assay is classed as functional, cell-based. Put shortly: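 ARPE-19 cells (lacking endogenous A2E) grown to confluence for 5 days, then fed 10 µM synthetic A2E for 18 days in medium with 10% FBS. Antioxidant at 20 µM present on days 10–18. Cells washed in DPBS and irradiated at 430 nm (2.8 mW/cm2) for 10 min. Trypsinised, counted, dried, methanol-extracted. A2E quantified by reversed-phase HPLC; loss versus unirradiated cells gave percent photooxidation.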

Assay [1] is described as follows: Inhibition of A2E photooxidation at 100 uM after 5 mins by reversed-phase HPLC analysis. It counts as functional. Put shortly:
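Cell-free assay: A2E (200 µM DMSO stock) added to DPBS, antioxidant from DMSO solution added to 100 µM final. Irradiated at 430 nm (2.8 mW/cm2) for 5 min. Samples diluted with EtOH and analysed by reversed-phase HPLC under dim red light. Percent photooxidation taken as A2E loss relative to unirradiated samples.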

Calls of active or inactive are those of the source. The calls are words filed in the database; no cut-off is given here.

`CN(CCN(C)Cc1c(O)cc(O)c2c(=O)c(O)c(-c3ccc(O)c(O)c3)oc12)Cc1c(O)cc(O)c2c(=O)c(O)c(-c3ccc(O)c(O)c3)oc12`: the inhibition entry (in the assay on ARPE-19; in assay [1]) was “Active” in each case.
`O=c1c(O)c(-c2ccc(O)c(O)c2)oc2c(CN3CCOCC3)c(O)cc(O)c12`: the inhibition entry (in the assay with ARPE-19; in assay [1]) was “Active” each time.
Turning to `O=c1c(O)c(-c2ccc(O)c(O)c2)oc2cc(O)cc(O)c12`, the inhibition result (in the assay on ARPE-19; in assay [1]) was “Active” each time.
With `O=c1c(O)c(-c2ccc(O)c(O)c2)oc2c(CN3CCN(Cc4c(O)cc(O)c5c(=O)c(O)c(-c6ccc(O)c(O)c6)oc45)CC3)c(O)cc(O)c12`, the inhibition entry (in the assay with ARPE-19; in assay [1]) was “Active” throughout.
As to `O=c1c(O)c(-c2ccc(O)c(O)c2)oc2c(CN3CCc4cc(O)c(O)cc4C3)c(O)cc(O)c12`, the inhibition entry (in the assay with ARPE-19; in assay [1]) was “Active” throughout.
